# Measurements reported in ChEMBL document CHEMBL1275347, “New fluoro derivatives of the pyrazolo[5,1-c][1,2,4]benzotriazine 5-oxide system: evaluation of fluorine binding properties in the benzodiazepine site on γ-aminobutyrric acid type A (GABA(A)) receptor. Design, synthesis, biological, and molecular modeling investigation” (J Med Chem, 2010).
# Active and inactive are the calls of the source. The rule behind the calls is not given here.
# What was measured:
# Mus musculus [1] = assay: Effect on learning and memory process in CD1 albino mouse assessed as improvement in retention latency at 100 mg/kg, po after 24 hrs by passive avoidance test; type: functional, organism-based; set-up: dose 100 mg/kg
# How it was run: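 Passive avoidance in male CD-1 mice; flumazenil suspended in 1% carboxymethylcellulose, dosed 30 min before training; retention test 24 h later, retention latency recorded. 9-11 mice per group; mean ± SEM versus control.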
# [2] = Displacement of [3H]Ro15-1788 from GABA(A) receptor benzodiazepine site in bovine brain membrane; type: cell membranes, Bos taurus
# How it was run: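 Bovine cerebral cortex membranes were diluted in 50 mM Tris-citrate pH 7.4 and used for [3H]Ro15-1788 displacement, with at least six test concentrations. Five experiments were run in triplicate. IC50 came from iterative curve fitting and Ki from Cheng-Prusoff, reported as mean ± SEM. Ki was derived only where inhibition at 10 μM exceeded 80%.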
# Bos taurus = organism: Bos taurus; assay: Displacement of [3H]Ro15-1788 from GABA(A) receptor benzodiazepine site in bovine brain membrane at 10 uM; type: cell membranes
# How it was run: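 Percent inhibition of specific [3H]Ro15-1788 binding to bovine cerebral cortex membranes in 50 mM Tris-citrate pH 7.4, measured with test compound at 10 μM.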
# Mus musculus [3] = assay: Anxiolytic activity in CD1 albino mouse assessed as sleeping time at 3 mg/kg, po pretreated 30 mins before test; type: functional
# How it was run: (§1)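 Male CD-1 mice given compound po in 1% carboxymethylcellulose 30 min before ethanol (4 g/kg ip). Sleep time is the duration of loss of righting reflex, capped at 210 min. Values are mean ± SEM of treated mice.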
# Mus musculus [4] = assay: Toxicity in CD1 albino mouse assessed as number of falls from rod over 30 seconds at 10 mg/kg, po after 25 mins of drug administration by rotarod test; type: organism-based; set-up: dose 10 mg/kg, route oral; settings: in vivo
# How it was run: (§2)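 Rota-rod test in male CD-1 mice dosed po in 1% CMC. Falls from the rod were counted over 30 s, 25 min after dosing. Methods give the rod speed as 24 rpm; the table gives 16 rpm. Values are mean ± SEM.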
# Mus musculus [5] = assay: Toxicity in CD1 albino mouse assessed as myorelaxant activity over 35 mins at 30 mg/kg, po by grip-strength meter assay; type: organism-based; set-up: dose 30 mg/kg, route oral; settings: in vivo
# How it was run: (§3)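 Grip-strength meter test in male CD-1 mice given compound po in 1% CMC 30 min before testing. Grip force was read in g at 35 min. Values are mean ± SEM.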
# Mus musculus [6] = assay: Toxicity in CD1 albino mouse assessed as number of falls from rod over 30 seconds at 30 mg/kg, po after 25 mins of drug administration by rotarod test; type: organism-based; set-up: dose 30 mg/kg, route oral; settings: in vivo; how it was run: as §2
# Mus musculus [7] = assay: Anxiolytic activity in CD1 albino mouse assessed as sleeping time at 10 mg/kg, po pretreated 30 mins before test; type: functional; how it was run: as §1
# Mus musculus [8] = assay: Anxiolytic activity in CD1 albino mouse at 3 mg/kg, po by light/dark box test; type: functional, organism-based; set-up: dose 3 mg/kg
# How it was run: (§4)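 Male CD-1 mice dosed po in 1% CMC 30 min before the light-dark box test. Each mouse was placed in the centre of the lit area facing away from the dark side and explored for 5 min. Transfers between compartments and time spent in the light were scored. n = 9-10 per group, mean ± SEM.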
# Mus musculus [9] = assay: Effect on duration of loss of righting reflex in ethanol-induced in CD1 albino mouse at 10 mg/kg, po preincubated 30 mins before ethanol challenge; type: functional, organism-based; set-up: dose 10 mg/kg; how it was run: as §1
# Mus musculus [10] = assay: Anxiolytic activity in CD1 albino mouse at 30 mg/kg, po by light/dark box test; type: functional, organism-based; set-up: dose 30 mg/kg; how it was run: as §4
# Mus musculus [11] = assay: Anticonvulsant activity in CD1 albino mouse assessed as protection against pentylenetetrazole-induced shock and convulsion at 30 mg/kg, ip treated after 30 mins of pentylenetetrazole measured for 30 mins; type: functional; settings: route intraperitoneal
# Mus musculus [12] = assay: Anticonvulsant activity in CD1 albino mouse assessed as protection against pentylenetetrazole-induced shock and convulsion at 10 mg/kg, ip treated after 30 mins of pentylenetetrazole measured for 30 mins; type: functional; settings: route intraperitoneal
# Mus musculus [13] = assay: Anxiolytic activity in CD1 albino mouse at 10 mg/kg, po by light/dark box test; type: functional, organism-based; set-up: dose 10 mg/kg; how it was run: as §4
# Mus musculus [14] = assay: Effect on duration of loss of righting reflex in ethanol-induced in CD1 albino mouse at 3 mg/kg, po preincubated 30 mins before ethanol challenge; type: functional, organism-based; set-up: dose 3 mg/kg; how it was run: as §1
# Mus musculus [15] = assay: Effect on learning and memory process in CD1 albino mouse assessed as improvement in retention latency at 3 mg/kg, po after 24 hrs by passive avoidance test; type: functional, organism-based; set-up: dose 3 mg/kg
# How it was run: (§5)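 Passive avoidance test in male CD-1 mice. Compounds were given po 30 min before training, and retention latency was tested 24 h later. n = 9-11 per group, mean ± SEM.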
# Mus musculus [16] = assay: Toxicity in CD1 albino mouse assessed as myorelaxant activity over 35 mins at 10 mg/kg, po by grip-strength meter assay; type: organism-based; set-up: dose 10 mg/kg, route oral; settings: in vivo; how it was run: as §3
# Mus musculus [17] = assay: Toxicity in CD1 albino mouse at 10 mg/kg, po in presence of 100 mg/kg, po flumazenil; type: organism-based; settings: in vivo
# Mus musculus [18] = assay: Effect on learning and memory process in CD1 albino mouse assessed as improvement in retention latency at 10 mg/kg, po after 24 hrs by passive avoidance test; type: functional, organism-based; set-up: dose 10 mg/kg; how it was run: as §5
# Mus musculus [19] = assay: Anxiolytic activity in CD1 albino mouse at 10 mg/kg, po by light/dark box test in presence of 100 mg/kg, po flumazenil; type: functional, organism-based
# Mus musculus [20] = assay: Effect on learning and memory process in CD1 albino mouse assessed as improvement in retention latency at 30 mg/kg, po after 24 hrs by passive avoidance test; type: functional, organism-based; set-up: dose 30 mg/kg; how it was run: as §5
# Mus musculus [21] = assay: Anxiolytic activity in CD1 albino mouse assessed as sleeping time at 0.3 mg/kg, ip pretreated 20 mins before test; type: functional; settings: route intraperitoneal
# How it was run: (§6)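 Male CD-1 mice given diazepam ip (suspended in 1% carboxymethylcellulose) 20 min before test. Ethanol 4 g/kg ip injected […]; duration of loss of righting reflex taken as sleep time, capped at 210 min. Mean ± SEM; ANOVA with Scheffe post hoc test versus 1% CMC controls.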
# Mus musculus [22] = assay: Anxiolytic activity in CD1 albino mouse assessed as sleeping time at 1 mg/kg, ip pretreated 20 mins before test; type: functional; settings: route intraperitoneal; how it was run: as §6
smiles,measurement,setting,value
CCOC(=O)c1ncn2c1CN(C)C(=O)c1cc(F)ccc1-2,Activity,Mus musculus [1],Active
COc1ccccc1COc1ccc2c(c1)n1ncc(F)c1n[n+]2[O-],Ki,[2],3.19 nM
O=C(OCc1cccs1)c1cnn2c1nnc1ccc(OC(F)F)cc12,Ki,[2],1.04 nM
COc1ccccc1C(=O)c1cnn2c1n[n+]([O-])c1ccc(C(F)(F)F)cc12,Ki,[2],1540 nM
FC(F)Oc1ccc2nnc3c(I)cnn3c2c1,Ki,[2],5.01 nM
[O-][n+]1nc2c(-c3ccoc3)cnn2c2cc(C(F)(F)F)ccc21,Ki,[2],112 nM
[O-][n+]1nc2c(F)cnn2c2cc(OCc3ccncc3)ccc21,Ki,[2],381 nM
CCOC(=O)c1cnn2c1nnc1ccc(OC(F)F)cc12,Ki,[2],51.7 nM
[O-][n+]1nc2c(-c3ccsc3)cnn2c2cc(C(F)(F)F)ccc21,Ki,[2],192 nM
[O-][n+]1nc2c(F)cnn2c2cc(Cl)ccc21,inhibition,Bos taurus,50%
O=C(OCc1cccs1)c1cnn2c1n[n+]([O-])c1cc(C(F)(F)F)ccc12,inhibition,Bos taurus,34%
[O-][n+]1nc2c(Cl)cnn2c2cc(C(F)(F)F)ccc21,Ki,[2],175 nM
C#CCOc1ccc2c(c1)n1ncc(F)c1n[n+]2[O-],Ki,[2],268 nM
[O-][n+]1nc2c(Br)cnn2c2ccc(C(F)(F)F)cc21,inhibition,Bos taurus,38%
COc1ccccc1COC(=O)c1cnn2c1n[n+]([O-])c1cc(C(F)(F)F)ccc12,inhibition,Bos taurus,38%
[O-][n+]1nc2c(F)cnn2c2cc(OCc3cccs3)ccc21,Ki,[2],93.3 nM
[O-][n+]1nc2c(F)cnn2c2cc(OCc3ccccc3OC(F)(F)F)ccc21,inhibition,Bos taurus,27%
O=C(OCc1cccs1)c1cnn2c1n[n+]([O-])c1ccc(C(F)(F)F)cc12,Time,Mus musculus [3],48.6 s
same,Activity,Mus musculus [4],0.1
same,Activity,Mus musculus [5],57.9 g
same,Activity,Mus musculus [6],0.2
same,Time,Mus musculus [7],40.8 s
same,Activity,Mus musculus [8],Active
same,Activity,Mus musculus [9],inactive
same,Activity,Mus musculus [10],Active
same,Activity,Mus musculus [11],0%
same,Activity,Mus musculus [12],0%
same,Activity,Mus musculus [13],Active
same,Ki,[2],10 nM
same,Activity,Mus musculus [14],inactive
same,Activity,Mus musculus [15],Active
same,Activity,Mus musculus [16],52.6 g
same,Activity,Mus musculus [17],Non-toxic
same,Activity,Mus musculus [18],Active
COc1ccccc1COC(=O)c1cnn2c1n[n+]([O-])c1ccc(C(F)(F)F)cc12,Time,Mus musculus [3],36.2 s
same,Activity,Mus musculus [4],0.2
same,Activity,Mus musculus [5],48.5 g
same,Activity,Mus musculus [19],inactive
same,Activity,Mus musculus [6],0.2
same,Time,Mus musculus [7],54.3 s
same,Activity,Mus musculus [9],inactive
same,Activity,Mus musculus [11],0%
same,Activity,Mus musculus [12],0%
same,Activity,Mus musculus [13],Active
same,Ki,[2],5.8 nM
same,Activity,Mus musculus [14],inactive
same,Activity,Mus musculus [16],51.7 g
same,Activity,Mus musculus [18],inactive
O=C(c1cccs1)c1cnn2c1n[n+]([O-])c1ccc(C(F)(F)F)cc12,Ki,[2],164 nM
CCOC(=O)c1cnn2c1n[n+]([O-])c1ccc(OC(F)F)cc12,Ki,[2],5.75 nM
[O-][n+]1nc2c(F)cnn2c2cc(OCc3ccco3)ccc21,Ki,[2],129 nM
[O-][n+]1nc2c(Br)cnn2c2cc(C(F)(F)F)ccc21,Ki,[2],139 nM
[O-][n+]1nc2c(I)cnn2c2cc(C(F)(F)F)ccc21,Ki,[2],18 nM
[O-][n+]1nc2c(I)cnn2c2cc(OC(F)F)ccc21,Activity,Mus musculus [12],0%
same,Activity,Mus musculus [20],inactive
same,Activity,Mus musculus [13],Active
same,Ki,[2],2.47 nM
same,Activity,Mus musculus [15],inactive
same,Activity,Mus musculus [18],inactive
CN1C(=O)CN=C(c2ccccc2)c2cc(Cl)ccc21 [DIAZEPAM],Time,Mus musculus [21],134.5 s
same,Ki,[2],10 nM
same,Time,Mus musculus [22],14.5 s
CCOC(=O)c1cnn2c1n[n+]([O-])c1ccc(C(F)(F)F)cc12,Ki,[2],316 nM
[O-][n+]1nc2c(-c3cccs3)cnn2c2cc(C(F)(F)F)ccc21,Ki,[2],57 nM
CCOC(=O)c1cnn2c1n[n+]([O-])c1cc(C(F)(F)F)ccc12,inhibition,Bos taurus,3%
